Assay results of several laboratories.
Lines come from different studies, so protocols differ.
Cell line: HeLa
Effect on: cell growth or viability

O=C(Cn1cc(COc2ncnc3[nH]cnc23)nn1)Nc1ccc(O)cc1 gave an IC50 of 17.6 µM (MTT).
With CN(C)C(=S)[N-]N=C(c1ccccn1)c1ccccn1.[O]=[V+]=[O] the IC50 was 42.9 µM (MTT; 48 h).
For CC(C)CCOc1cc(C[n+]2cn(CCC(C)C)c3cc(Br)c(Br)cc32)c(OCCC(C)C)c2ccccc12, the IC50 was 7.2 µM (MTT; 24 h).
O=C(Cn1cc(COc2ncnc3[nH]cnc23)nn1)Nc1ccc([N+](=O)[O-])cc1 has an IC50 of 10.4 µM (MTT).
Fc1ccc(NC(=S)N/N=C/c2cccc3cc4ccccc4nc23)cc1 gave an IC50 of 18.4 µM (MTT; 48 h).
CC(C)CCOc1cc(C[n+]2c(CO)n(CCC(C)C)c3ccccc32)c(OCCC(C)C)c2ccccc12 gave an IC50 of 11.8 µM (MTT; 24 h).
CNc1cccc(Nc2nc(-c3ccncc3)nc3c2CNCC3)c1 gave an IC50 of > 100 µM (MTT).
With CSc1ccccc1-c1cc(C(N)=O)c2[nH]c3c(c2c1)CC(N)CC3 (centres unmarked) the IC50 was 1.46 µM.
With COc1cc(C(=O)C[n+]2cn(CCC(C)C)c3ccccc32)c(OC)c2ccccc12 the IC50 was 17 µM (MTT; 24 h).
For CCC(=CCc1c(O)cc2c(c1O)C(=O)CC(c1ccc(O)cc1)O2)CC (stereo in doubt), the IC50 was 19.1 µM (MTT; 48 h).
The IC50 of COc1cccc(NC(=S)N/N=C/c2cccc3cc4ccccc4nc23)c1 is reported as 46.8 µM (MTT; 48 h).
For Cc1cc2c(cc1C)[n+](Cc1cc(OCCC(C)C)c3ccccc3c1OCCC(C)C)cn2CCC(C)C, the IC50 was 8.9 µM (MTT; 24 h).
The IC50 of COc1cccc2c1C(=O)c1c(O)c3c(c(O)c1C2=O)C[C@@](O)(C(=O)CO)C[C@@H]3O[C@H]1C[C@H](N)[C@H](O)[C@H](C)O1 is reported as 0.51 µM (MTT; 48 h).
With CN(C)c1cccc(Nc2nc(-c3ccncc3)nc3c2CNCC3)c1 the IC50 was 32.4 µM (MTT).
CN(C)C1CCc2[nH]c3c(C(N)=O)ccc(-c4ccccc4Cl)c3c2C1 (centres unmarked) has an IC50 of 0.19 µM.
For CC(=O)O[C@H]1C(=O)[C@@]2(C)[C@H]([C@H](OC(=O)c3ccccc3)[C@]3(O)C[C@H](OC(=O)[C@H](O)[C@@H](NC(=O)c4ccccc4)c4ccccc4)C(C)=C1C3(C)C)[C@]1(OC(C)=O)CO[C@@H]1C[C@@H]2O, the IC50 was 15.8 µM (MTT; 48 h).
With CCC(=CCc1c(O)cc2c(c1O)C(=O)C[C@@H](c1ccccc1O)O2)CC the IC50 was 51.3 µM (MTT; 48 h).
COc1cc([C@@H]2c3cc4c(cc3[C@@H](O[C@@H]3O[C@@H]5CO[C@@H](C)O[C@H]5[C@H](O)[C@H]3O)[C@H]3COC(=O)[C@H]23)OCO4)cc(OC)c1O gave an IC50 of 3.9 µM (MTT; 48 h).
CCCCCCCCOc1cc(C(=O)C[n+]2cn(CCC(C)C)c3ccccc32)c(OCCCCCCCC)c2ccccc12 gave an IC50 of 14.3 µM (MTT; 24 h).
COc1cccc2c1C(=O)c1c(O)c3c(c(O)c1C2=O)C[C@@](O)(C(=O)CO)C[C@@H]3O[C@H]1C[C@H](N)[C@H](O)[C@H](C)O1 gave an IC50 of 0.27 µM (MTT; 75 h).
For O=Cc1cccc(NC(=O)Cn2cc(COc3ncnc4[nH]cnc34)nn2)c1, the IC50 was 22.1 µM (MTT).
The IC50 of COc1ccc(NC(=S)N/N=C/c2cccc3cc4ccccc4nc23)cc1 is reported as 14.8 µM (MTT; 48 h).
For CN1CCc2c(c3ccccc3n2Cc2ccc(C(=O)NO)cc2)C1, the IC50 was 17.6 µM (CCK-8; 48 h).
Cc1n(CCC(C)C)c2ccccc2[n+]1Cc1cc(OCCC(C)C)c2ccccc2c1OCCC(C)C has an IC50 of 7.6 µM (MTT; 24 h).
With Cc1ccc(NC(=O)Cn2cc(COc3ncnc4[nH]cnc34)nn2)c(C)c1 the IC50 was 21.4 µM (MTT).
For COC(C)c1n(CCC(C)C)c2ccccc2[n+]1Cc1cc(OCCC(C)C)c2ccccc2c1OCCC(C)C (centres unmarked), the IC50 was 5.7 µM (MTT; 24 h).
The IC50 of COc1cccc(Nc2nc(-c3ccncc3)nc3c2CNCC3)c1 is reported as 23.2 µM (MTT).
The IC50 of CC(C)CCOc1cc(C[n+]2c(C(C)C)n(CCC(C)C)c3ccccc32)c(OCCC(C)C)c2ccccc12 is reported as 6.8 µM (MTT; 24 h).
For S=C(N/N=C/c1cccc2cc3ccccc3nc12)Nc1ccccc1, the IC50 was 28.3 µM (MTT; 48 h).
